{"source": "ChEMBL document CHEMBL1811814", "about": "“Synthesis and evaluation of indole, pyrazole, chromone and pyrimidine based conjugates for tumor growth inhibitory activities--development of highly efficacious cytotoxic agents” (Eur J Med Chem, 2010)", "type_in_all_cases": "functional", "key": {"[1]": {"test_system": "786-0", "assay": "Growth inhibition of human 786-0 cells", "conditions": "read-out: LC50 (the source's name)"}, "[2]": {"test_system": "BT-549", "assay": "Growth inhibition of human BT549 cells assessed tumor cell growth at 10^-5 M", "set-up": "scale not given: the % may be the effect or the level left", "method_in_brief": "(§1)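 NCI 60-human-tumor-cell-line panel screen. Each compound was tested at a single concentration of 10^-5 M, and percent growth of tumor cells was recorded for each cell line. Growth inhibition was expressed from these percent-growth values.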"}, "[3]": {"test_system": "SN12C", "assay": "Growth inhibition of human SN12C cells assessed tumor cell growth at 10^-5 M", "set-up": "scale not given: the % may be the effect or the level left", "method_in_brief": "as §1"}, "[4]": {"test_system": "OVCAR-5", "assay": "Growth inhibition of human OVCAR5 cells"}, "[5]": {"test_system": "A498", "assay": "Growth inhibition of human A498 cells"}, "[6]": {"test_system": "NCI-H23", "assay": "Growth inhibition of human NCI-H23 cells assessed tumor cell growth at 10^-5 M", "set-up": "scale not given: the % may be the effect or the level left", "method_in_brief": "as §1"}, "[7]": {"test_system": "RXF 393", "assay": "Growth inhibition of human RXF393 cells"}, "[8]": {"test_system": "HCT-116", "assay": "Growth inhibition of human HCT116 cells assessed tumor cell growth at 10^-5 M", "set-up": "scale not given: the % may be the effect or the level left", "method_in_brief": "as §1"}, "[9]": {"test_system": "HCT-15", "assay": "Growth inhibition of human HCT15 cells assessed tumor cell growth at 10^-5 M", "set-up": "scale not given: the % may be the effect or the level left", "method_in_brief": "as §1"}, "[10]": {"assay": "Growth inhibition of human RPMI8266 cells"}, "[11]": {"test_system": "NCI/ADR-RES", "assay": "Growth inhibition of human NCI/ADR-RES cells"}, "[12]": {"test_system": "MDA-MB-435", "assay": "Growth inhibition of human MDA-MB-435 cells assessed tumor cell growth at 10^-5 M", "set-up": "scale not given: the % may be the effect or the level left", "method_in_brief": "as §1"}, "[13]": {"test_system": "DU-145", "assay": "Growth inhibition of human DU145 cells assessed tumor cell growth at 10^-5 M", "set-up": "scale not given: the % may be the effect or the level left", "method_in_brief": "as §1"}, "[14]": {"test_system": "NCI-H322M", "assay": "Growth inhibition of human NCI-H322M cells"}, "[15]": {"test_system": "A549", "assay": "Growth inhibition of human A549 cells"}, "[16]": {"test_system": "NCI-H460", "assay": "Growth inhibition of human NCI-H460 cells assessed tumor cell growth at 10^-5 M", "set-up": "scale not given: the % may be the effect or the level left", "method_in_brief": "as §1"}, "[17]": {"test_system": "SF-539", "assay": "Growth inhibition of human SF539 cells assessed tumor cell growth at 10^-5 M", "set-up": "scale not given: the % may be the effect or the level left", "method_in_brief": "as §1"}, "[18]": {"test_system": "OVCAR-3", "assay": "Growth inhibition of human OVCAR3 cells"}, "[19]": {"test_system": "UACC-257", "assay": "Growth inhibition of human UACC257 cells"}, "[20]": {"test_system": "SK-MEL-28", "assay": "Growth inhibition of human SK-MEL-28 cells assessed tumor cell growth at 10^-5 M", "set-up": "scale not given: the % may be the effect or the level left", "method_in_brief": "as §1"}, "[21]": {"test_system": "SW-620", "assay": "Growth inhibition of human SW620 cells assessed tumor cell growth at 10^-5 M", "set-up": "scale not given: the % may be the effect or the level left", "method_in_brief": "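Single-dose screen at 10^-5 M across the 60 human tumor cell line panel, run to NCI standards. The value is the percent growth of each cell line in the presence of compound. Compounds active at this dose moved on to five-concentration testing (10^-4 to 10^-8 M).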"}, "[22]": {"test_system": "SK-MEL-5", "assay": "Growth inhibition of human SK-MEL-5 cells"}, "[23]": {"test_system": "EKVX", "assay": "Growth inhibition of human EKVX cells"}, "[24]": {"test_system": "HOP-92", "assay": "Growth inhibition of human HOP92 cells assessed tumor cell growth at 10^-5 M", "set-up": "scale not given: the % may be the effect or the level left", "method_in_brief": "as §1"}, "[25]": {"test_system": "SF-295", "assay": "Growth inhibition of human SF295 cells assessed tumor cell growth at 10^-5 M", "set-up": "scale not given: the % may be the effect or the level left", "method_in_brief": "as §1"}, "[26]": {"test_system": "NCI-H322M", "assay": "Growth inhibition of human NCI-H322M cells assessed tumor cell growth at 10^-5 M", "set-up": "scale not given: the % may be the effect or the level left", "method_in_brief": "as §1"}, "[27]": {"test_system": "SK-OV-3", "assay": "Growth inhibition of human SKOV3 cells"}, "[28]": {"test_system": "OVCAR-3", "assay": "Growth inhibition of human OVCAR3 cells assessed tumor cell growth at 10^-5 M", "set-up": "scale not given: the % may be the effect or the level left", "method_in_brief": "as §1"}, "[29]": {"test_system": "SK-MEL-2", "assay": "Growth inhibition of human SK-MEL-2 cells"}, "[30]": {"test_system": "NCI/ADR-RES", "assay": "Growth inhibition of human NCI/ADR-RES cells assessed tumor cell growth at 10^-5 M", "set-up": "scale not given: the % may be the effect or the level left", "method_in_brief": "as §1"}, "[31]": {"conditions": "read-out: LC50 (the source's name)"}}}
{"smiles": "CC1=NN(c2cccc(Cl)c2)C(=O)/C1=C\\C=C\\c1ccccc1", "values": [{"measurement": "CC50", "setting": "[1]", "result": 10.2, "unit": "µM"}, {"measurement": "Activity", "setting": "[2]", "result": 78.36, "unit": "%"}, {"measurement": "Activity", "setting": "[3]", "result": 0.41, "unit": "%"}, {"measurement": "GI50", "setting": "[4]", "result": 2.8, "unit": "µM"}, {"measurement": "CC50", "setting": "[4]; [31]", "result": "> 100", "unit": "µM"}, {"measurement": "GI50", "setting": "[5]", "result": 17.7, "unit": "µM"}, {"measurement": "CC50", "setting": "[5]; [31]", "result": "> 100", "unit": "µM"}, {"measurement": "Activity", "setting": "[6]", "result": 26.27, "unit": "%"}, {"measurement": "GI50", "setting": "[7]", "result": 2.1, "unit": "µM"}, {"measurement": "CC50", "setting": "[7]; [31]", "result": 7.2, "unit": "µM"}, {"measurement": "Activity", "setting": "[8]", "result": -89.22, "unit": "%"}, {"measurement": "Activity", "setting": "[9]", "result": 5, "unit": "%"}, {"measurement": "GI50", "setting": "[10]", "result": 2.8, "unit": "µM"}, {"measurement": "CC50", "setting": "[10]; [31]", "result": "> 100", "unit": "µM"}, {"measurement": "GI50", "setting": "[11]", "result": 3.3, "unit": "µM"}, {"measurement": "CC50", "setting": "[11]; [31]", "result": "> 100", "unit": "µM"}, {"measurement": "Activity", "setting": "[12]", "result": 13.63, "unit": "%"}, {"measurement": "Activity", "setting": "[13]", "result": 112.48, "unit": "%"}, {"measurement": "GI50", "setting": "[14]", "result": 28.1, "unit": "µM"}, {"measurement": "CC50", "setting": "[14]; [31]", "result": "> 100", "unit": "µM"}, {"measurement": "GI50", "setting": "[15]", "result": 16.2, "unit": "µM"}, {"measurement": "CC50", "setting": "[15]; [31]", "result": "> 100", "unit": "µM"}, {"measurement": "Activity", "setting": "[16]", "result": 100.76, "unit": "%"}, {"measurement": "Activity", "setting": "[17]", "result": 21.62, "unit": "%"}, {"measurement": "GI50", "setting": "[18]", "result": 2.1, "unit": "µM"}, {"measurement": "CC50", "setting": "[18]; [31]", "result": 8.9, "unit": "µM"}, {"measurement": "GI50", "setting": "[19]", "result": 2.1, "unit": "µM"}, {"measurement": "CC50", "setting": "[19]; [31]", "result": "> 100", "unit": "µM"}, {"measurement": "Activity", "setting": "[20]", "result": -76.48, "unit": "%"}, {"measurement": "Activity", "setting": "[21]", "result": 1.26, "unit": "%"}, {"measurement": "GI50", "setting": "[22]", "result": 2.2, "unit": "µM"}, {"measurement": "CC50", "setting": "[22]; [31]", "result": 20.8, "unit": "µM"}, {"measurement": "GI50", "setting": "[23]", "result": 3, "unit": "µM"}, {"measurement": "CC50", "setting": "[23]; [31]", "result": "> 100", "unit": "µM"}, {"measurement": "Activity", "setting": "[24]", "result": 101.34, "unit": "%"}, {"measurement": "Activity", "setting": "[25]", "result": 101.1, "unit": "%"}, {"measurement": "Activity", "setting": "[26]", "result": 111.8, "unit": "%"}, {"measurement": "GI50", "setting": "[27]", "result": 3.2, "unit": "µM"}, {"measurement": "CC50", "setting": "[27]; [31]", "result": "> 100", "unit": "µM"}, {"measurement": "Activity", "setting": "[28]", "result": 103.59, "unit": "%"}, {"measurement": "GI50", "setting": "[29]", "result": 3.8, "unit": "µM"}, {"measurement": "CC50", "setting": "[29]; [31]", "result": "> 100", "unit": "µM"}, {"measurement": "Activity", "setting": "[30]", "result": -17.49, "unit": "%"}]}
